# Key:
# [1] = target: T1, Prostaglandin G/H synthase 2 (Homo sapiens) (UniProt P35354); assay: Percentage inhibition of Prostaglandin G/H synthase 2 activity in human whole blood (HWB) at 10 uM; format: tissue-based
# T1 sequence (whole entry): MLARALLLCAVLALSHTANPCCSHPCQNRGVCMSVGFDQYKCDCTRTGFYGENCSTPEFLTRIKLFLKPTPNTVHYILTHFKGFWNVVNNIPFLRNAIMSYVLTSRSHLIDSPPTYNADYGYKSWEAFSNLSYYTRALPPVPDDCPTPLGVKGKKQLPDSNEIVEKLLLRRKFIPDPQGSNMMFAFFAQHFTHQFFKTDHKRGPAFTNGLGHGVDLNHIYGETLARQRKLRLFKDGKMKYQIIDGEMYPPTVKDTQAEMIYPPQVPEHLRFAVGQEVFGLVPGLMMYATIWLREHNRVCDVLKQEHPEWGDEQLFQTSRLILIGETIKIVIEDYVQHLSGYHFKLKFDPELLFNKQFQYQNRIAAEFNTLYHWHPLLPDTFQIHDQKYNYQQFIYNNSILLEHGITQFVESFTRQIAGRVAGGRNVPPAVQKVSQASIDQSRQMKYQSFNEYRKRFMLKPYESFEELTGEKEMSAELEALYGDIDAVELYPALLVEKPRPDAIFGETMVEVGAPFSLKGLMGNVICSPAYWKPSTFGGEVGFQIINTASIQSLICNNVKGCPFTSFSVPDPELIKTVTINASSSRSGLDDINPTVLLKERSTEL
# In short: (§1)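 COX-2: human whole blood stimulated with lipopolysaccharide 026:B6, 37 °C, 24 h, with aspirin (20 µg/mL) to block COX-1. PGE2 by enzyme immunoassay after centrifugation. Run in duplicate or repeated.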
# [2] = target: T2, Prostaglandin G/H synthase 1 (Homo sapiens, UniProt P23219); assay: Percentage of inhibition of Prostaglandin G/H synthase 1 activity in human whole blood (HWB) at 10 uM; format: tissue-based
# T2 sequence (P23219 whole entry): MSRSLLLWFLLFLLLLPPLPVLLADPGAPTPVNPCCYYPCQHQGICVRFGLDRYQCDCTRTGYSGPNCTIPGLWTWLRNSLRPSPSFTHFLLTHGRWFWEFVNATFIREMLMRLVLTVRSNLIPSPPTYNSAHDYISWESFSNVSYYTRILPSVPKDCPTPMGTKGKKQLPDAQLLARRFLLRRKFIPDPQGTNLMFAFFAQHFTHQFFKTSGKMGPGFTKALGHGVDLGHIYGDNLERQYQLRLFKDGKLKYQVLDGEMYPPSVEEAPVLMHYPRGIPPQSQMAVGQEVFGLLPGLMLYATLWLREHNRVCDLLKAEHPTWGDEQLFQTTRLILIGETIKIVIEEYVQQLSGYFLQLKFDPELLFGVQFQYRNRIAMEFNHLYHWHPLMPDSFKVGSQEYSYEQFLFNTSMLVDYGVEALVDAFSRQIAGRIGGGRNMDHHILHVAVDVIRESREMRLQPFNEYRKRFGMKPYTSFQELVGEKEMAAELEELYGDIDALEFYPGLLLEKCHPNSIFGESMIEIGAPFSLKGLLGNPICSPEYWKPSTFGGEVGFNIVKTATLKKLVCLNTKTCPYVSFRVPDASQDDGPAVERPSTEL
# In short: (§2)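 COX-1: human blood left to clot spontaneously 5 h at 37 °C, then A23187 (5 μM) 30 min further. Stopped at 0 °C with EGTA/MeOH; supernatant TXB2 by enzyme immunoassay. Run in duplicate or repeated.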
# [3] = target: T2, Prostaglandin G/H synthase 1; format: cell-based, U-937
# [4] = target: T1, Prostaglandin G/H synthase 2 (Homo sapiens); assay: Percentage of inhibition of Prostaglandin G/H synthase 2 activity in human whole blood (HWB) at 1 uM; format: tissue-based; in short: as §1
# [5] = target: T2, Prostaglandin G/H synthase 1; assay: Percentage of inhibition of Prostaglandin G/H synthase 1 activity in human whole blood (HWB) at 1 uM; format: tissue-based; in short: as §2
structure (smiles),measurement,setting,value
CS(=O)(=O)c1ccc(-c2nn3cccnc3c2-c2ccc(F)cc2)cc1,inhibition,[1],36.2%
same,inhibition,[2],35%
same,IC50,[3],> 10 µM
CCCc1cnnc2c(-c3ccc(F)cc3)c(-c3ccc(S(C)(=O)=O)cc3)nn12,inhibition,[1],100%
same,inhibition,[2],29.3%
same,inhibition,[4],43.9%
Cc1nc2c(-c3ccc(F)cc3)c(-c3ccc(S(C)(=O)=O)cc3)nn2c(Cl)c1C,inhibition,[1],45.8%
same,inhibition,[2],1.2%
Cc1ccn2c(-c3ccc(F)cc3)c(-c3ccc(S(C)(=O)=O)cc3)nc2c1C,inhibition,[1],66.7%
same,inhibition,[2],0%
same,inhibition,[4],59.3%
Cc1cn2nc(-c3ccc(S(C)(=O)=O)cc3)c(-c3ccc(F)cc3)c2nc1C,inhibition,[2],32.6%
same,IC50,[3],> 10 µM
Cc1cnc2c(-c3ccc(F)c(F)c3)c(-c3ccc(S(C)(=O)=O)cc3)nn2c1C,inhibition,[1],100%
same,inhibition,[2],36.3%
same,inhibition,[4],100%
CS(=O)(=O)c1ccc(-c2nn3c4c(cnc3c2-c2ccc(F)cc2)SCC4)cc1,inhibition,[1],90.7%
same,inhibition,[2],7%
same,inhibition,[4],14.8%
CCCc1c(C)nnc2c(-c3ccc(F)cc3)c(-c3ccc(S(C)(=O)=O)cc3)nn12,inhibition,[1],95%
same,inhibition,[2],18.7%
same,inhibition,[4],17.9%
Cc1c(CF)cnc2c(-c3ccc(F)cc3)c(-c3ccc(S(C)(=O)=O)cc3)nn12,inhibition,[1],84.6%
same,inhibition,[2],7.3%
same,inhibition,[4],4.4%
Cc1cnc2c(-c3ccc(F)cc3)c(-c3ccc(S(N)(=O)=O)cc3)nn2c1C,inhibition,[1],99.1%
same,inhibition,[2],22%
same,inhibition,[4],22.5%
CCCc1ccnc2c(-c3ccc(F)cc3)c(-c3ccc(S(C)(=O)=O)cc3)nn12,inhibition,[1],56.1%
same,inhibition,[2],37.3%
same,inhibition,[4],32.2%
CS(=O)(=O)c1ccc(-c2nn3c4c(cnc3c2-c2ccc(F)cc2)CCCC4)cc1,inhibition,[1],100%
same,inhibition,[2],40.4%
same,inhibition,[4],57.7%
Cc1ccnc2c(-c3ccc(F)cc3)c(-c3ccc(S(C)(=O)=O)cc3)nn12,inhibition,[2],50.5%
same,IC50,[3],> 10 µM
Cc1nc2c(-c3ccc(F)cc3)c(-c3ccc(S(C)(=O)=O)cc3)nn2c(C)c1C,inhibition,[2],61.3%
same,IC50,[3],> 10 µM
Cc1cnc2c(-c3ccc(F)cc3)c(-c3ccc(S(C)(=O)=O)cc3)nn2c1CO,inhibition,[1],100%
same,inhibition,[2],42.7%
same,inhibition,[4],56.5%
Cc1cnc2c(-c3ccc(F)cc3)c(-c3ccc(S(C)(=O)=O)cc3)nn2c1,inhibition,[2],8.2%
same,IC50,[3],> 10 µM
Cc1cc2c(nc(-c3ccc(S(C)(=O)=O)cc3)n2-c2ccc(F)cc2)c(C)n1,inhibition,[1],4.3%
same,inhibition,[2],0%
CCOC(=O)c1cc(C)n2nc(-c3ccc(S(C)(=O)=O)cc3)c(-c3ccc(F)cc3)c2n1,inhibition,[1],41%
same,inhibition,[2],8%
CS(=O)(=O)c1ccc(-c2nc3cccnn3c2-c2ccc(F)cc2)cc1,inhibition,[1],61.2%
same,inhibition,[2],47%
CCc1nnc2c(-c3ccc(F)cc3)c(-c3ccc(S(C)(=O)=O)cc3)nn2c1C,inhibition,[1],100%
same,inhibition,[2],61.9%
same,inhibition,[4],74.9%
CCCCc1nccn2c(-c3ccc(F)cc3)c(-c3ccc(S(C)(=O)=O)cc3)nc12,inhibition,[1],0%
same,inhibition,[2],9.8%
Cc1ccn2nc(-c3ccc(S(C)(=O)=O)cc3)c(-c3ccc(F)cc3)c2n1,inhibition,[2],19%
same,IC50,[3],> 10 µM
Cc1cnn2c(-c3ccc(F)cc3)c(-c3ccc(S(C)(=O)=O)cc3)nc2c1C,inhibition,[1],100%
same,inhibition,[2],0%
same,inhibition,[4],37.3%
CCc1nnc2c(-c3ccc(F)cc3)c(-c3ccc(S(C)(=O)=O)cc3)nn2c1CC,inhibition,[1],100%
same,inhibition,[2],88.7%
same,inhibition,[4],50.9%
Cc1cc(O)n2nc(-c3ccc(S(C)(=O)=O)cc3)c(-c3ccc(F)cc3)c2n1,inhibition,[1],21.9%
same,inhibition,[2],8.1%
CCCCc1cnnc2c(-c3ccc(F)cc3)c(-c3ccc(S(C)(=O)=O)cc3)nn12,inhibition,[1],89.7%
same,inhibition,[2],69.8%
same,inhibition,[4],0.9%
COc1cc(C)nc2c(-c3ccc(F)cc3)c(-c3ccc(S(C)(=O)=O)cc3)nn12,inhibition,[1],0%
same,inhibition,[2],0%
Cc1cnc2c(-c3ccc(F)c(F)c3)c(-c3ccc(S(N)(=O)=O)cc3)nn2c1C,inhibition,[1],100%
same,inhibition,[2],68.2%
same,inhibition,[4],97.2%
Cc1ccn2c(-c3ccc(F)cc3)c(-c3ccc(S(C)(=O)=O)cc3)nc2n1,inhibition,[1],50.7%
same,inhibition,[2],13.5%
Cc1cc(Cl)n2nc(-c3ccc(S(C)(=O)=O)cc3)c(-c3ccc(F)cc3)c2n1,inhibition,[1],14.3%
same,inhibition,[2],32.5%
CS(=O)(=O)c1ccc(-c2nc3cnccn3c2-c2ccc(F)cc2)cc1,inhibition,[1],42.5%
same,inhibition,[2],6%
CCCCc1nc(C)nc2c(-c3ccc(F)cc3)c(-c3ccc(S(C)(=O)=O)cc3)nn12,inhibition,[1],54.6%
same,inhibition,[2],7.7%
Cc1nnc2c(-c3ccc(F)cc3)c(-c3ccc(S(C)(=O)=O)cc3)nn2c1C,inhibition,[1],100%
same,inhibition,[2],1.2%
same,inhibition,[4],40.5%
Cc1nc(C)n2nc(-c3ccc(S(C)(=O)=O)cc3)c(-c3ccc(F)cc3)c2n1,inhibition,[1],90.3%
same,inhibition,[2],4.75%
same,inhibition,[4],18.1%
Cc1cc(C(F)(F)F)nc2c(-c3ccc(F)cc3)c(-c3ccc(S(C)(=O)=O)cc3)nn12,inhibition,[1],57.2%
same,inhibition,[2],2.5%
Cc1ccc(-c2c(-c3ccc(S(C)(=O)=O)cc3)nn3c(C)c(C)cnc23)cc1,inhibition,[1],100%
same,inhibition,[2],54.2%
same,inhibition,[4],87.6%
Cc1c(C(=O)O)cnc2c(-c3ccc(F)cc3)c(-c3ccc(S(C)(=O)=O)cc3)nn12,inhibition,[1],56.3%
same,inhibition,[2],8.3%
CS(=O)(=O)c1ccc(-c2nn3c(C(F)(F)F)ccnc3c2-c2ccc(F)cc2)cc1,inhibition,[1],90.6%
same,inhibition,[2],0%
same,inhibition,[4],3.5%
CS(=O)(=O)c1ccc(-c2nn3c4c(cnc3c2-c2ccc(F)cc2)CCC4)cc1,inhibition,[1],90.4%
same,inhibition,[2],0%
same,inhibition,[4],48.3%
Cc1cn2c(-c3ccc(F)cc3)c(-c3ccc(S(C)(=O)=O)cc3)nc2c(C)n1,inhibition,[1],82.4%
same,inhibition,[2],0%
same,inhibition,[4],0%
CCCc1c(C(=O)O)cnc2c(-c3ccc(F)cc3)c(-c3ccc(S(C)(=O)=O)cc3)nn12,inhibition,[1],0%
same,inhibition,[2],7.4%
same,inhibition,[4],31.9%
CCCCc1cc(C)n2nc(-c3ccc(S(C)(=O)=O)cc3)c(-c3ccc(F)cc3)c2n1,inhibition,[1],100%
same,inhibition,[5],6.8%
same,inhibition,[2],86.2%
same,inhibition,[4],51.5%
Cc1cnc2c(-c3ccc(F)cc3)c(-c3ccc(S(C)(=O)=O)cc3)nn2c1-c1ccccc1,inhibition,[1],12.3%
same,inhibition,[2],0%
CC(=O)c1cnc2c(-c3ccc(F)cc3)c(-c3ccc(S(C)(=O)=O)cc3)nn2c1C,inhibition,[1],100%
same,inhibition,[2],71.1%
same,inhibition,[4],60.8%
CS(=O)(=O)c1ccc(-c2nn3c4c(cnc3c2-c2ccc(F)cc2)CSC4)cc1,inhibition,[1],93.6%
same,inhibition,[2],0%
same,inhibition,[4],25%
Cc1cc(C)n2nc(-c3ccc(S(C)(=O)=O)cc3)c(-c3ccc(F)cc3)c2n1,inhibition,[2],8.3%
same,IC50,[3],> 10 µM
CS(=O)(=O)c1ccc(-c2nc3cnccc3n2-c2ccc(F)cc2)cc1,inhibition,[1],21.3%
same,inhibition,[2],34.3%
CCc1c(C)cnc2c(-c3ccc(F)cc3)c(-c3ccc(S(C)(=O)=O)cc3)nn12,inhibition,[1],100%
same,inhibition,[2],82.8%
same,inhibition,[4],62.3%
CS(=O)(=O)c1ccc(-c2nn3c(-c4ccccc4)ccnc3c2-c2ccc(F)cc2)cc1,inhibition,[1],90.4%
same,inhibition,[2],5.7%
same,inhibition,[4],0%
Cc1c(Br)cnc2c(-c3ccc(F)cc3)c(-c3ccc(S(C)(=O)=O)cc3)nn12,inhibition,[1],100%
same,inhibition,[5],18.9%
same,inhibition,[2],83.8%
same,inhibition,[4],84.3%
CCc1cnc2c(-c3ccc(F)cc3)c(-c3ccc(S(C)(=O)=O)cc3)nn2c1C,inhibition,[1],100%
same,inhibition,[5],0%
same,inhibition,[2],91.8%
same,inhibition,[4],50.3%
Cc1cc(C(=O)O)nc2c(-c3ccc(F)cc3)c(-c3ccc(S(C)(=O)=O)cc3)nn12,inhibition,[1],24.6%
same,inhibition,[2],33.5%
CCCCc1cc(C)nc2c(-c3ccc(F)cc3)c(-c3ccc(S(C)(=O)=O)cc3)nn12,inhibition,[1],58.3%
same,inhibition,[2],0%
same,inhibition,[4],11%
Cc1cnc2c(-c3ccc(F)cc3F)c(-c3ccc(S(C)(=O)=O)cc3)nn2c1C,inhibition,[1],100%
same,inhibition,[2],80.8%
same,inhibition,[4],61.1%
Cc1c(C(F)(F)F)cnc2c(-c3ccc(F)cc3)c(-c3ccc(S(C)(=O)=O)cc3)nn12,inhibition,[1],100%
same,inhibition,[5],53.9%
same,inhibition,[2],100%
same,inhibition,[4],69%
